m-calpain inh: inhibitors of pig calpain II, primary screen, biochemical, fluorogenic peptide substrate, 1536-well; purified calpain II, 30 min; inhibition, % at 16 µM; hit rate 0.37% among 220,000;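 active = inhibition above about 50%, limit read from the data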
Cl transport mod: KCC2 cotransporter modulators, thallium flux, primary screen, cell-based, HEK293 KCC2, FluoZin-2 fluorescence, MLSMR. hit rate 2.2% among 190,000. B-score of Tl+ flux slope (higher = more flux/activation; lower = inhibition) at 10 µM. Solute carrier family 12 member 5 (Homo sapiens), Q9H2X9. AID 1456, 2008. KCC2 cells, thallium flux FluoZin-2 fluorescence;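 active = thallium flux slope and its plate-corrected score both differing from the plate sample mean at a set confidence after two filtering rounds, in either direction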;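 note: slope of fluorescence scaled to starting intensity during 10 to 20 s after thallium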
Arbovirus inh: antivirals against arbovirus infection, primary screen, cell-based, full library, 10K replicate subset. arbovirus infection cell-based antiviral screen. inhibition, % at 10 µM. hit rate 0.37% among 200,000; in the data active = inhibition above about 30%
Mdm2 ligase inh: MDM2-luciferase reporter signal enhancers, primary screen, MDM2 E3 ligase inhibitor project, cell-based, luminescence, 1536-well; E3 ubiquitin-protein ligase Mdm2 (Homo sapiens), Q00987; cell-based MDM2 ubiquitination luciferase reporter, 2 h; 0 = plate control, 100 = twice control, blank-subtracted; signal enhancement, % at 5 µM; hit rate 0.11% among 210,000;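 active = signal enhancement of 30% or more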;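 note: luminescence tracks abundance of the self-degrading MDM2-luciferase fusion protein; higher signal means inhibition of MDM2 E3 ligase activity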
Target sequence (Q00987 whole entry, looked up, the tested form may be a part): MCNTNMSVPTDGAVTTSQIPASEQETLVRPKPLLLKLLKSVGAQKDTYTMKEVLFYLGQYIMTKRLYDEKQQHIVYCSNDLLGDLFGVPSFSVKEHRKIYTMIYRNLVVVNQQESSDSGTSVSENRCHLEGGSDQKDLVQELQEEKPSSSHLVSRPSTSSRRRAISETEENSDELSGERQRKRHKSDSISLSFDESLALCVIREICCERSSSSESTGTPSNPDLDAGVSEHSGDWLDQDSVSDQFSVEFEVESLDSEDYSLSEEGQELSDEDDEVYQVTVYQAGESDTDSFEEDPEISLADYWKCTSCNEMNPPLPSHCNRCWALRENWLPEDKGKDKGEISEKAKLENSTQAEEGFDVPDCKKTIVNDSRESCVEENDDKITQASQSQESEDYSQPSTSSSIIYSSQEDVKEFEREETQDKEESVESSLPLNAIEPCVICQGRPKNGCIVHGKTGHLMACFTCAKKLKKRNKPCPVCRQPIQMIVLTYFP
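Assay system: stable mammalian line carrying autodegrading MDM2–luciferase fusion reporter; Input: 2000 cells in each well; Compound dosing: single-point 5 µM; Schedule: 2 h compound exposure at 37 °C; Signal: SteadyLite luciferase luminescence after 15 min room-temperature reagent incubation; Evaluation: % luminescence enhancement versus blank-corrected plate control mean; Benchmarks: plate controls and plate blanks.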
PKD1 inh: inhibitors of human PKD1 kinase, biochemical, fluorescence polarization | PKD1 kinase fluorescence polarization assay | Serine/threonine-protein kinase D1 (Homo sapiens), Q15139 | hit rate 0.056% among 200,000 | AID 797, 2007 | inhibition, % (test concentration not listed); in the data active = inhibition above about 50%
ROMK primary: ROMK potassium channel modulators, primary screen, cell-based, thallium flux, MLSMR library | ATP-sensitive inward rectifier potassium channel 1 (Homo sapiens), P48048 | Tet-inducible ROMK, thallium flux fluorescence; actives lie on both sides | B-score at 10 µM | hit rate 2% among 130,000 | AID 1918, 2009;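 active = signal ratio slope over the read window, or its plate-corrected B-score, at least 3 SD from the plate mean, either direction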;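 note: B-score of the F/F0 ratio slope over 7 to 12 s after thallium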
KCC2 sec1: KCC2 modulators in sodium-free buffer, confirmation, cell-based, HEK293 KCC2, thallium flux, secondary assay. shares compounds with Cl transport mod. FluoZin2 fluorescence; stronger effect = higher value. hit rate 15% among 3,700. normalised thallium flux (F/F0 slope) at 10 µM;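 active = thallium flux slope above the same plate's solvent-only control mean plus 3 SD; inconclusive = the two replicate wells disagree; inactive = no significant difference from solvent-only control wells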
KCC2 bumet counter: thallium flux persisting under bumetanide in KCC2 cells, confirmation, counter-screen for KCC2 modulator project, cell-based, HEK293 KCC2, FluoZin2, secondary assay 3. shares compounds with Cl transport mod. HEK293-KCC2 + bumetanide/ouabain; stronger effect = higher value. normalized thallium flux at 10 µM. hit rate 49% among 3,700. AID 1714, 2009;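 active = thallium entry rate above the same plate's blocked-transporter control wells by more than 3 SD; inconclusive = the two repeat wells disagree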;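 note: raw slope of fluorescence over initial fluorescence between 10 and 20 s after thallium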
KCC2 sec2: KCC2 modulators without ouabain present, confirmation, cell-based, HEK293 KCC2, thallium flux, FluoZin2, secondary assay 2; hit rate 23% among 3,700; thallium flux FluoZin2 fluorescence; actives lie on both sides; F/F0 rise rate, 10–20 s post-thallium; normalized thallium flux at 10 µM; shares compounds with Cl transport mod; AID 1715, 2009;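 active = thallium flux slope more than 3 SD above or below the plate's solvent-only control mean, mostly below; inconclusive = the two repeat wells disagreed; inactive = no significant shift from solvent-only controls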;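 note: raw slope with 0.1% DMSO as baseline and bumetanide as block control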
HEK counter1: thallium flux modulation in parental HEK cells, confirmation, counter-screen for KCC2 modulator project, cell-based, counterscreen 1; shares compounds with Cl transport mod; HEK293 parental cells, thallium flux FluoZin2, ouabain; baseline-ratio fluorescence slope, 10–20 s after thallium; thallium flux rate (normalised fluorescence) at 10 µM; hit rate 46% among 3,700;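 active = thallium flux rate significantly above the same plate's solvent-only control wells, beyond their mean plus 3 SD; inconclusive = the two replicate wells gave conflicting results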
KCC2 retest ouab: KCC2 inhibitors and activators, ouabain retest, confirmation, HEK-KCC2 cells; HEK293-KCC2, thallium flux FluoZin2 fluorescence; bidirectional: low = inhibitor, high = activator; shares compounds with Cl transport mod; raw Tl+ flux slope (below DMSO = inhibition, above = activation) at 10 µM; hit rate 48% among 3,700;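 active = thallium flux slope beyond 3 SD from same-plate DMSO control mean in most replicates, usually higher, sometimes lower; inconclusive = repeat tests gave conflicting results; inactive = no significant difference from controls in most replicates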;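 note: slope of initial-normalized fluorescence between seconds 10 and 20 after thallium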
HEK293 Tl flux2: native HEK Tl+ uptake effects, second counter-screen – HEK cells, counterscreen 2, counter-screen for KCC2 modulator project, confirmation | shares compounds with Cl transport mod | HEK293 parental, thallium flux FluoZin-2 fluorescence slope | thallium flux slope at 10 µM | hit rate 33% among 3,700 | AID 1718, 2009;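 active = thallium flux slope above the same plate's solvent-control mean plus 3 SD in both duplicate wells; inconclusive = duplicate wells that disagreed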;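 note: run without ouabain in cells lacking the KCC2 cotransporter; slope of fluorescence scaled to its starting value between 10 and 20 s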
Numbers without * were called inactive; ? = inconclusive; · = no result shown. The list is not random: actives were taken first. Their share in the collection is about 3.7%.

SMILES | m-calpain inh | Cl transport mod | Arbovirus inh | Mdm2 ligase inh | PKD1 inh | ROMK primary | KCC2 sec1 | KCC2 bumet counter | KCC2 sec2 | HEK counter1 | KCC2 retest ouab | HEK293 Tl flux2
CC(C)NCC(O)c1cc(O)cc(O)c1 (stereo unspecified) | -14.8 | -2.77* | · | 1.3 | · | · | 0.00694 | 0.00594* | 0.0287 | ? | 0.0177 | 0.0117
CCOC(=O)c1cnn(-c2nc(OC)cc(OC)n2)c1C(F)(F)F | -5.6 | -10.7* | -8.8 | -0.4 | -7.4 | · | 0.00694 | 0.00427 | 0.0295 | 0.00732 | 0.0186 | 0.0103
CCN(/N=C/c1ccc(Cl)cc1)c1cc(=O)n(C)c(=O)[nH]1 | 26.0 | -0.0377 | -9.4 | -14.1 | -11.3 | · | · | · | · | · | · | ·
C/C(Cn1nc([N+](=O)[O-])cc1C)=N\NC(=O)COc1ccc(Cl)cc1Cl | -15.3 | 0.302 | -0.3 | -17.7 | 15.1 | · | · | · | · | · | · | ·
Clc1ccc(CSc2nnc(-c3ccncc3)o2)cc1 | 4.3 | -0.186 | -28.9 | -19.1 | -0.9 | · | · | · | · | · | · | ·
Cc1onc(-c2ccccc2)c1C(=O)NNC(=S)NC(=O)/C=C/c1cccs1 | -76.3 | 6.7* | -5.7 | -19.1 | -9.1 | · | 0.00668 | 0.0266* | ? | 0.0156* | 0.0298* | 0.0183*
O=C(NCCN1CCOCC1)c1ccc(Cl)cc1[N+](=O)[O-] | 15.6 | -0.538 | 0.7 | 5.1 | -5.4 | · | · | · | · | · | · | ·
NC(=O)c1cccc2ccccc12 | -8.1 | 0.146 | · | -14.7 | · | · | · | · | · | · | · | ·
Cc1oc(S(=O)(=O)N2CCCCC2)cc1NC(=O)Nc1ccc(F)cc1 | 10.5 | -0.456 | · | -30.2 | · | -1.18 | · | · | · | · | · | ·
Nn1c(Nc2ccccc2)nc2sc3c(c2c1=O)CCCC3 | 38.4 | -1.41 | -3.0 | -6.5 | 0.6 | -0.0342 | · | · | · | · | · | ·
CCCCC(CCC(=O)O)(C(=O)OCC)c1csc(Nc2ccc(C)cc2)n1 (stereo unspecified) | -49.4 | -4.07* | -1.8 | -4.8 | 2.7 | 1.02 | 0.00525 | 0.004 | 0.0249* | 0.0056* | 0.0125* | ?
O=C(Nc1ccc(S(=O)(=O)NCc2ccccc2)cc1)c1ccccc1[N+](=O)[O-] | 19.6 | -6.56* | -4.0 | 1.7 | -0.1 | · | 0.00577 | 0.00517 | 0.025* | 0.00809 | ? | 0.0112
COc1ccc2c(c1)O[C@@H](c1cccc(C(F)(F)F)c1)[C@H](OC(=O)NCCc1ccc(OC)c(OC)c1)C2=O | -17.9 | 38.1* | -12.3 | · | 2.4 | 0.447 | 0.00667 | 0.0277* | ? | 0.0294* | 0.0369* | 0.0217*
Cc1cc(C)c(NC(=O)CSc2nnc(SCC(=O)Nc3c(C)cc(C)cc3C)n2N)c(C)c1 | 2.8 | 0.126 | -7.2 | -7.3 | -3.6 | 0.289 | · | · | · | · | · | ·
COC(=O)C1CCN(S(=O)(=O)c2cn(C)c(=O)n(C)c2=O)CC1 | -15.7 | -3.42* | 4.7 | -7.7 | 2.5 | · | 0.00879 | ? | 0.0323 | 0.00772 | 0.0214 | 0.0112
CS(=O)(=O)N(CC(O)CON=C1c2ccccc2-c2ccccc21)c1ccc(F)cc1 (stereo unspecified) | -15.1 | · | 1.4 | 4.8 | 1.8 | -0.604 | 0.00604 | 0.00459 | 0.031 | ? | 0.0192 | 0.01
CCCCC(c1nnnn1CC1CCCO1)N1CCN(c2nc3ccccc3s2)CC1 (stereo unspecified) | -51.1 | -4.11* | -18.9 | -15.9 | 14.7 | · | 0.00586 | 0.00406 | 0.0229* | ? | 0.0123* | 0.0095
C=CCN(c1cccc(C(F)(F)F)c1)S(=O)(=O)c1cccc(C(=O)OCC(=O)NCCC)c1 | 13.4 | -4.22* | 13.5 | 115.9* | 1.6 | · | ? | 0.00401 | 0.0244* | 0.00585* | 0.0142* | ?
CN(c1ccccc1)S(=O)(=O)c1ccc(C(=O)N2CCc3ccccc3C2)cc1 | 25.6 | -1.99 | 0.6 | 1.3 | -0.3 | -0.472 | · | · | · | · | · | ·
Cc1ccc([N+](=O)[O-])c(-c2n[nH]c(=S)n2-c2cccc(Cl)c2)c1 | 8.6 | 7.13* | · | -3.5 | · | · | 0.014* | 0.0322* | 0.0367 | 0.0122* | ? | 0.0119*
COc1cnc(-c2ccccn2)nc1Sc1ccc(F)cc1 | -2.2 | -0.673 | -18.9 | -4.8 | 3.9 | 0.265 | · | · | · | · | · | ·
COCCN1C(=O)/C(=C/c2ccc(OCc3ccc(C(=O)O)cc3)c(OC)c2)SC1=Nc1ccccc1 | -8.2 | -5.7* | -10.7 | 2.8 | 18.2 | -2.26 | 0.00741 | 0.00506 | 0.0221* | 0.00657 | 0.0131* | 0.00943
O=C(Nc1ccccc1C(=O)O)c1cccc(F)c1 | · | -0.136 | · | · | 0.7 | 0.727 | · | · | · | · | · | ·
Nc1nonc1C(=O)NCCNS(=O)(=O)c1ccc(F)cc1 | 0.6 | 0.288 | 0.7 | 0.7 | -6.6 | 0.0576 | · | · | · | · | · | ·
CCOC(=O)NC(Nc1ccc(C)cn1)(C(F)(F)F)C(F)(F)F | -7.5 | 0.275 | 6.8 | -13.5 | 2.9 | 0.0453 | · | · | · | · | · | ·
CCOC(=O)C1CCCN(C(=O)CCCn2nc(C)n3c(cc4sccc43)c2=O)C1 (stereo unspecified) | -7.8 | -4.24* | 1.2 | -17.2 | 4.9 | · | 0.00899 | 0.00876* | 0.0333 | 0.00702 | 0.0208 | 0.011
CN1c2ccccc2C(C)(C)[C@]12C=Cc1cc(O)ccc1O2 | 10.8 | -3.39* | -2.9 | -1.1 | -6.4 | -1.75 | 0.00752 | ? | 0.033 | 0.00698 | 0.0159* | 0.0108
Cc1ccsc1/C=N\NC(=O)c1ccc2c(c1)OCO2 | 1.1 | 5.91* | -8.8 | -3.2 | -5.9 | · | 0.00656 | 0.00635* | 0.0272 | 0.0107* | 0.0196 | ?
